# High-throughput results (PubChem)
# A selection: hits, their analogues and other compounds. The true share with any hit is near 1.8%.
# M5 antag – blocks acetylcholine activation of human M5 receptor; AID 624040; inhibition, % at 3 µM; CHO-hM5 cells, Fluo-8 calcium fluorescence, ACh EC80; 360,000 tested, 0.59% active;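 active means inhibition above a per-plate cutoff, the mean of that plate's test compounds plus 3 SD, cut at about 27% in these data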;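 further: 0% = acetylcholine EC80 with DMSO and 100% = DMSO without agonist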
# Target sequence (P08912 whole entry, looked up): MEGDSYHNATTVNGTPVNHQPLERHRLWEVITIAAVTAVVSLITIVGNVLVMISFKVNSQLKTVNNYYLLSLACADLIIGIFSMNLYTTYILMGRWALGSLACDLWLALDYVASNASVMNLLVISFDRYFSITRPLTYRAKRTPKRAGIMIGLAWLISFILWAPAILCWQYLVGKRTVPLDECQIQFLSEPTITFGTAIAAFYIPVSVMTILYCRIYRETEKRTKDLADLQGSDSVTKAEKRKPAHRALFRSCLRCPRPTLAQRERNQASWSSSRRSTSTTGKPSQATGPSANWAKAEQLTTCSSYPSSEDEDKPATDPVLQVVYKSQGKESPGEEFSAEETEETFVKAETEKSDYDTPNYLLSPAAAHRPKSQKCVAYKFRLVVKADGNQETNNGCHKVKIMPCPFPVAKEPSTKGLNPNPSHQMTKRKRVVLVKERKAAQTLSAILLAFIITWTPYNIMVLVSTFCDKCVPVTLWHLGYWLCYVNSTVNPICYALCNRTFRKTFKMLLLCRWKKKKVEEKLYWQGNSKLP
# M5 PAM – CHRM5 positive allosteric modulation. P08912. CHO-K1 hM5, Fluo-8 calcium, ACh EC20 PAM; 0% = ACh EC20, 100% = ACh EC100. activation, % at 3 µM. 360,000 tested, 0.3% active;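 active means activation above the run cutoff, the mean activation of all test compounds plus 3 SD, cut at about 18% in these data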
#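 system = human M5 receptor in CHO-K1 cells | compound = one concentration, 3 µM final (nominal) | schedule = Post-acetylcholine fluorescence recording 140 s | signal = Fluo-8 calcium dye fluorescence, kinetic read | benchmarks = low control EC20 acetylcholine (0%), high control EC100 acetylcholine (100%) | repeats = singlicate, one well per test compound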
# M4 ag – agonists of human muscarinic M4 receptor (CHRM4); P08173; CHO-K1 hM4/Gqi5, Fluo-8 calcium fluorescence; vehicle 0%, full acetylcholine response 100%; activation, % at 3 µM; 360,000 tested, 0.14% active;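 active means activation above the run mean over all test wells plus 3 SD, cut at about 32% in these data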;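 further: peak over basal fluorescence ratio per well then scaled between controls; 0% = DMSO wells and 100% = acetylcholine at EC100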
# M4 PAM – positive allosteric modulators of human muscarinic M4 receptor; P08173; CHO-K1 hM4/Gqi5, Fluo-8 calcium fluorescence, ACh EC20; 0% = ACh EC20, 100% = maximal ACh; activation, % at 3 µM; 360,000 tested, 0.4% active; AID 624126;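 active means activation above its plate's cutoff, the mean activation of sample wells plus 3 SD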
# CHRM4 antagonist – CHRM4 antagonism in calcium assay | P08173 | 360,000 tested, 0.73% active | inhibition, % at 3 µM | AID 624125 | CHO-hM4 cells, ACh EC80, Fluo-8 calcium fluorescence;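 active means inhibition above its plate's cutoff, the mean inhibition of sample wells plus 3 SD, cut at about 27% in these data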;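 further: 0% = acetylcholine EC80 with DMSO and 100% = DMSO without agonist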
# CHRM5 agonist – agonists of human muscarinic M5 receptor (CHRM5) | P08912 | CHO-K1 hM5 cells, Fluo-8 calcium fluorescence; 0% DMSO wells, 100% maximal acetylcholine response | activation, % at 3 µM | 360,000 tested, 0.19% active | AID 624037;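 active means activation above the run's mean over test compounds plus 3 SD, cut at about 23% in these data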;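 further: signal is peak over basal fluorescence ratio across the kinetic read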
# * hit, by the source's call.
SMILES,M5 antag,M5 PAM,M4 ag,M4 PAM,CHRM4 antagonist,CHRM5 agonist
CC(=O)Nc1ccc(S(=O)(=O)n2cnc(C)c2)cc1,7,5,0,19,4,-1
OCCC1CN(Cc2c(F)cccc2Cl)CCN1C1CCCC1 (stereo not given),9,3,1,-21,26*,-15
O=[N+]([O-])c1ccc(N=Nc2c(Cl)cc(O)cc2Cl)cc1,30*,-21,16,-11,11,12
CCC1(C2=CCCCC2)C(=O)NC(=S)N=C1N (stereo not given),0,6,2,8,-10,-8
O=C(NC1CCCC1)C(c1ccccc1)n1c(-c2cccs2)nc2ccccc21 (stereo not given),7,0,0,10,6,-4
O=C1NCCN1CCNS(=O)(=O)c1ccc(F)c(Cl)c1,2,3,1,-4,7,0
COc1ccc(CCNc2ncnc3c2oc2ccccc23)cc1OC,50*,-16,21,-21,26,7
CCNC(=O)C1(C)CCCN(C(=O)c2nc3ccccc3s2)C1 (stereo not given),-10,1,1,7,-5,-1
CC1(OC(=O)C2CCCC2)C(=O)C=C2C=C(c3ccsc3)N(CCCCO)C=C2C1=O (stereo not given),7,3,1,-3,-3,-1
CC(C)Cc1nn2c(N)c(/C=C3\C=Nc4ccccc43)c(=O)nc2s1,32*,-19,14,-8,1,3
O=C(COC(=O)CCCCCN=C1NS(=O)(=O)c2ccccc21)Nc1ccc(Cl)c(Cl)c1,45*,-17,13,-9,9,-4
C[C@H](NC(=O)c1nc[nH]c1C(=O)NCC(=O)OCc1ccccc1)c1ccccc1,13,-32,24,-14,28*,3
Cc1ccnc2nc(C(=O)OCC(=O)NC3CCCC(C)C3C)nn12 (stereo not given),5,-4,2,21*,-9,1
CN(C)S(=O)(=O)N1CCC(Oc2cccc(C(=O)NCCC3=CCCCC3)c2)CC1,16,-17,22,-16,10,4
CN(C)c1ccc(NC(=O)C[n+]2ccccc2)cc1,8,-3,-1,0,1,-5
CN(C)CCCN(C(=O)c1cc(Cl)sc1Cl)c1nc2cc3c(cc2s1)OCO3,42*,-18,5,-16,62*,-9
CCCC(=O)Nn1cnc2c(c1=O)C1(CCCCC1)Cc1ccccc1-2,6,-3,0,-3,4,-6
CC(C)Cc1ccc(C(C)C(=O)Nc2nccs2)cc1 (stereo not given),26,-1,34*,-6,30*,38*
CCn1c(SCCN2CCCCC2)nnc1-c1ccc(S(=O)(=O)N2CCOCC2)cc1,12,-2,0,-17,33*,-17
Cc1ccc(NC(=O)COC(=O)CCc2nc3ccccc3c(=O)[nH]2)c(Br)c1,-2,1,1,25*,-13,-4
COc1ccc(C(CCNCc2ccc(OC(C)C)cc2)C(C)C)cc1 (stereo not given),13,-23,27,-19,23,-2
Cc1sc(NC(=S)NC(=O)CCc2ccccc2)c(C(N)=O)c1C,2,1,2,2,0,0
Fc1ccccc1COc1ccc(Br)cc1CNCc1ccncc1,15,-22,19,-11,37*,2
COc1ccc(Cl)cc1N(CC(=O)NC(C)(C)C)S(=O)(=O)c1ccc(C)c([N+](=O)[O-])c1,0,11,1,22*,-4,-6
O=C(NNc1ccnc2cc(Cl)ccc12)C1CCCCC1,31*,-24,10,-5,12,5
SMILES,M5 antag,M5 PAM,M4 ag,M4 PAM,CHRM4 antagonist,CHRM5 agonist
COC(=O)Cn1c(=O)cnc2ccccc21,-3,2,-1,0,4,1
O=c1[nH]c(C2CCN(S(=O)(=O)c3ccc(S(=O)(=O)NC4CC4)cc3)CC2)nc2c1nnn2Cc1ccc(F)cc1,11,-2,2,-20,18,-5
O=C(NCCCn1ccnc1)C(=O)NC1CCCCC1,0,19*,0,10,-1,-1
CCn1cc(C(=O)N2CCCC(CO)(Cc3ccccc3C)C2)cn1 (stereo not given),-10,-2,1,-1,0,-2
CC1CCc2nc3ccccc3c(C(=O)OCC(=O)NC3CCS(=O)(=O)C3)c2C1 (stereo not given),8,2,3,3,2,3
CC1=CC2(O)OCCN(CCO)C2=CC1=O (stereo not given),28*,-12,0,9,3,1
O=C(CSC1=NS(=O)(=O)c2ccccc2N1)Nc1cccc(F)c1,-6,14,0,6,-2,-2
CC1=NOC(=O)/C1=C\c1ccc(-c2ccc(Br)cc2)o1,31*,-17,10,-11,34*,-5
CSc1ccc2c(c1)C(N1CCN(C)CC1)Cc1ccc(F)cc1S2 (stereo not given),29*,-30,29,-16,43*,-16
C#CCOCCOCCOCCNc1nc(N2CCN(C(=O)C([C@@H](C)O)n3cc([C@@H](N)CCCCN)nn3)CC2)nc(N2CCN(C(=O)[C@H](CC(N)=O)n3cc(C(N)[C@@H](C)CC)nn3)CC2)n1 (stereo not given in full),5,-4,-1,-12,35*,1
COc1ccc(/C=N/NC(=O)c2ccoc2C)cc1O,-11,9,3,32*,9,0
Cc1ccc(CNC(=O)CSc2nnc(CNC(=O)c3ccccc3)o2)cc1,0,0,2,23*,-6,-2
CCN1C[C@@H]2[C@@H]3C(=O)N(C)C(=O)[C@@H]3[C@](C)(C1=O)N2C(=O)c1ccc(C(F)(F)F)cc1,18,-6,1,0,6,1
Cc1ccccc1NS(=O)(=O)c1ccc2c(c1)NC(=O)CO2,4,1,2,5,-6,0
CCOc1cc2c3c(c1)C1(OCCO1)C(=O)N3C(C)(C)CC2C (stereo not given),-4,0,-2,2,0,-7
CCN(CC)C(=O)CSc1nc2cc(S(=O)(=O)N3CCOCC3)ccc2n1CC,3,-1,1,4,-7,-4
CN(CC1CCCN(CCc2ccccc2F)C1)C(=O)c1cc2ccccc2o1 (stereo not given),6,-15,1,-12,37*,-3
CCOc1ccc(NC(=O)Cn2nc(C(N)=O)c3ccccc3c2=O)cc1S(=O)(=O)N1CCCC1,10,2,0,23*,-17,-2
CC(=O)Nc1c(Cl)cnn(-c2ccccc2)c1=O,-11,22*,1,-6,-13,0
COc1ccc(OC)c(C(=O)COC(=O)c2c(OC)cccc2OC)c1,-6,-3,4,-4,-1,-1
